In ChEMBL document CHEMBL1128444 (J Med Chem, 1995):

Assays:
[1] = target: T1, Sodium-dependent dopamine transporter (Rattus norvegicus, UniProt P23977); assay: Binding affinity at the Dopamine transporter in rat striata by inhibition of 0.5 nM [3H]WIN-35428 binding
[2] = target: T2, Norepinephrine transporter (Rattus norvegicus, UniProt Q9WTR4); assay: Binding affinity at the Norepinephrine transporter in rat frontal cortex by inhibition of 0.5 nM [3H]nisoxetine binding; type: tissue-based
[3] = target: Sodium-dependent serotonin transporter (Rattus norvegicus, UniProt P31652); assay: Binding affinity at the Serotonin transporter in rat midbrain by inhibition of 0.5 nM [3H]-paroxetine binding; type: tissue-based
[4] = target: Monoamine transporters; Norepininephrine & dopamine (Rattus norvegicus) (UniProt P23977+Q9WTR4); assay: Ratio of IC50 value against NE to that of DA transporters; type: protein assay
How it was run: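 Competition binding against 0.5 nM [3H]WIN 35,428 (DA transporter) or 0.5 nM [3H]nisoxetine (NE transporter). The IC50 is the mean ± standard error of three or four experiments, each run in triplicate. Selectivity ratios are NE/DA or 5-HT/DA quotients of the IC50 values.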

[5] = target: Monoamine transporters; serotonin & dopamine (Rattus norvegicus) (UniProt P31652+P23977); assay: Ratio of IC50 value against Serotonin transporter to that of dopamine transporter; type: protein assay
[6] = target: T2, Norepinephrine transporter; assay: Inhibition of [3H]NE uptake by rat frontal cortex Norepinephrine transporter; type: tissue-based
How it was run: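 Rat frontal cortex synaptosomes were used at 10 mg/mL tissue with 5 nM final [3H]norepinephrine and 10 μM pargyline in Krebs phosphate buffer, pH 7.4. Incubation was 3 min at 30 °C, followed by filtration and scintillation counting. Nonspecific uptake was defined with 1 μM desipramine. Three or four experiments were run in triplicate, and Ki was derived by Cheng–Prusoff.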

[7] = target: T1, Sodium-dependent dopamine transporter; assay: Inhibition of [3H]DA uptake by rat striatal dopamine transporter
How it was run: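 Rat striatal crude synaptosomes were prepared from male Sprague–Dawley rats by 0.32 M sucrose homogenisation and centrifugation at 800g then 2000g. Each tube held 1.5 mg tissue, 0.5 nM [3H]dopamine and 10 μM pargyline in Krebs phosphate buffer, pH 7.4, with dextrose and ascorbate. Incubation was 3 min at 30 °C, followed by filtration and scintillation counting. Nonspecific uptake was defined with 1 μM mazindol. Three or four experiments were run in triplicate, and Ki was derived by Cheng–Prusoff.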

T1 sequence (P23977 whole entry): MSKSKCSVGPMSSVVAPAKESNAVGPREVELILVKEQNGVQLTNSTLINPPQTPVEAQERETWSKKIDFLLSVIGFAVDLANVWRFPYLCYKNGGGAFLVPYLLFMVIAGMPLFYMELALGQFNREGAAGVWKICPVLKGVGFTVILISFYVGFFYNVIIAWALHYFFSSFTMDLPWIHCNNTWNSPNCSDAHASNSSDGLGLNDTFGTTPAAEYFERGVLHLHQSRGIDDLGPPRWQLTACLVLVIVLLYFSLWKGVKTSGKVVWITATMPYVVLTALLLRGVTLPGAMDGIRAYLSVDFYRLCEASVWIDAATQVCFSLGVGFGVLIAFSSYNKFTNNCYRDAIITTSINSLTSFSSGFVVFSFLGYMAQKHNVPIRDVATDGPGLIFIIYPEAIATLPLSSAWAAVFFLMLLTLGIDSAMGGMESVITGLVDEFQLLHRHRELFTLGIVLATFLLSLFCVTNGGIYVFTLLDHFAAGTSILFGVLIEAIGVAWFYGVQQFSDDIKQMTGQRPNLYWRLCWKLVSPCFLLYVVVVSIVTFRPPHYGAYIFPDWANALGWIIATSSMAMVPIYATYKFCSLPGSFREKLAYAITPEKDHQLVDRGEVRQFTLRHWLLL
Chain of Monoamine transporters; serotonin & dopamine (Rattus norvegicus) (P23977 whole entry, looked up): as the sequence (P23977 whole entry) above
Chain of Monoamine transporters; serotonin & dopamine (Rattus norvegicus) (P31652 whole entry, looked up): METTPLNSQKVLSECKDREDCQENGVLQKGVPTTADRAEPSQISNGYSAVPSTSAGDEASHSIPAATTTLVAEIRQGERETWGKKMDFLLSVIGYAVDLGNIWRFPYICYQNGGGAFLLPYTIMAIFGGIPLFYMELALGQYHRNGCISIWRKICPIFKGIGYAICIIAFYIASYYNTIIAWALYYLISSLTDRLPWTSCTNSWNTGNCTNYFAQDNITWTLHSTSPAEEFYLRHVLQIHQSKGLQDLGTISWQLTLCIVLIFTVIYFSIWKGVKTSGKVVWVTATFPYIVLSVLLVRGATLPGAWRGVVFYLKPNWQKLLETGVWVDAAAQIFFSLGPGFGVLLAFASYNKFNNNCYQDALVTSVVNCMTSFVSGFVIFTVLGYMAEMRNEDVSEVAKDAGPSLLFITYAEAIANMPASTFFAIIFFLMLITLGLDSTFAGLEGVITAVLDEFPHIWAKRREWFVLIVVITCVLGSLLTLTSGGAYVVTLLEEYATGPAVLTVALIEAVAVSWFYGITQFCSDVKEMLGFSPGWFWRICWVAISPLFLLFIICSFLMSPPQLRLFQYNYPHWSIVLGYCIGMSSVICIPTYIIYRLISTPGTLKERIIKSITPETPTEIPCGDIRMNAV
Chain of Sodium-dependent serotonin transporter (P31652 whole entry): as the sequence (P31652 whole entry, looked up) above
T2 sequence (Q9WTR4 whole entry): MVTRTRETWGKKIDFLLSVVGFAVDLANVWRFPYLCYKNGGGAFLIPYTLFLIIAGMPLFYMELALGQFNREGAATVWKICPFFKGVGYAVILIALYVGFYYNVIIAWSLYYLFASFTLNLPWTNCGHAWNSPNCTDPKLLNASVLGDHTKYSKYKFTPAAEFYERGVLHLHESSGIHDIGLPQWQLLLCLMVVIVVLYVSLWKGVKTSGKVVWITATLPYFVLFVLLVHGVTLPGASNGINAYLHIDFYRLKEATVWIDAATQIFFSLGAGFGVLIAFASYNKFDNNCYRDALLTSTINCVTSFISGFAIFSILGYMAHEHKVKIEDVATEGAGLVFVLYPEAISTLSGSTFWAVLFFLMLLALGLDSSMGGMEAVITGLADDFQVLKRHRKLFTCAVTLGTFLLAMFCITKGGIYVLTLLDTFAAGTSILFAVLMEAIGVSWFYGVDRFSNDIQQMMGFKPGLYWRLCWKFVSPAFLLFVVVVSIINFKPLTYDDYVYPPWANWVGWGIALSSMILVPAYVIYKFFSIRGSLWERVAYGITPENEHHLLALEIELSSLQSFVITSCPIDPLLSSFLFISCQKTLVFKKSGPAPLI

Row | SMILES | IC50 [1] [nM] | IC50 [2] [nM] | IC50 [3] [nM] | Ratio [4] | Ratio [5] | Ki [6] [nM] | Ki [7] [nM]
1 | CN1C2CCC1C(C(=O)Oc1ccc(I)cc1)C(c1ccc(Cl)cc1)C2 (centres undefined) | 32.6 | 968 | 1230 | 30 | 38 |  | 
2 | CN1C2CCC1C(C(=O)N1CCCO1)C(c1ccc(I)cc1)C2 (centres undefined) | 0.75 | 357 | 130 | 476 | 173 |  | 
3 | Cc1ccccc1OC(=O)C1C(c2ccc(Cl)cc2)CC2CCC1N2C (centres undefined) | 3.91 | 4780 |  | 1220 | 965 |  | 
4 | COc1ccc(OC(=O)C2C(c3ccc(C)cc3)CC3CCC2N3C)cc1 (centres undefined) | 95.6 | 3150 | 82300 | 33 | 861 |  | 
5 | COC(=O)C1C(c2ccc(Br)cc2)CC2CCC1N2C (centres undefined) | 1.69 |  | 10.6 | 22 | 6 |  | 
6 | CN(C)C(=O)C1C(c2ccc(Cl)cc2)CC2CCC1N2C (centres undefined) | 1.38 | 942 | 1080 | 683 | 782 |  | 
7 | CN1C2CCC1C(C(=O)N1CCCO1)C(c1ccc(Cl)cc1)C2 (centres undefined) | 1.47 | 1080 | 2470 | 736 | 1680 |  | 
8 | CN1C2CCC1C(C(=O)Oc1ccccc1)C(OC(=O)c1ccccc1)C2 (centres undefined) | 112 | 31000 | 33700 | 277 | 301 |  | 
9 | COc1ccc(OC(=O)C2C(c3ccc(Cl)cc3)CC3CCC2N3C)cc1 (centres undefined) | 71 | 1520 | 19700 | 21 | 277 |  | 
10 | CC(C)OC(=O)C1C(c2ccccc2)CC2CCC1N2C (centres undefined) | 85.1 | 32000 | 23100 | 377 | 272 |  | 
11 | Cc1ccc(C2CC3CCC(C2C(=O)Oc2ccc(Cl)cc2)N3C)cc1 (centres undefined) | 117 | 9520 | 42800 | 81 | 366 |  | 
12 | CON(C)C(=O)C1C(OC(=O)c2ccccc2)CC2CCC1N2C (centres undefined) | 60 | 3940 | 28200 | 66 | 469 |  | 
13 | Cc1ccc(C2CC3CCC(C2C(=O)N2CCOCC2)N3C)cc1 (centres undefined) | 11.7 | 23600 | > 100000 | 2020 | > 8550 |  | 
14 | CN1C2CCC1C(C(=O)N1CCCCC1)C(c1ccc(Cl)cc1)C2 (centres undefined) | 6.95 | 1750 | 3470 | 252 | 499 |  | 
15 | Cc1ccc(C2CC3CCC(C2C(=O)Oc2ccccc2C)N3C)cc1 (centres undefined) | 23.2 | 25700 | 11000 | 1110 | 476 |  | 
16 | CCN(CC)C(=O)C1C(c2ccc(Cl)cc2)CC2CCC1N2C (centres undefined) | 5.48 | 5530 | 9430 | 1010 | 1730 |  | 
17 | CN1[C@H]2CC[C@@H]1[C@@H](C(=O)N1CCCC1)[C@@H](c1ccc(Cl)cc1)C2 | 1.38 | 3950 | 12400 | 2860 | 8980 |  | 
18 | CCN(CC)C(=O)C1C(c2ccc(C)cc2)CC2CCC1N2C (centres undefined) | 24.7 | 6220 | 33900 | 252 | 1370 |  | 
19 | CN1C2CCC1C(C(=O)OCc1ccccc1)C(OC(=O)c1ccccc1)C2 (centres undefined) | 257 | 20800 | 302 | 81 | 1.2 |  | 
20 | CN1C2CCC1C(C(=O)N1CCOCC1)C(c1ccc(Cl)cc1)C2 (centres undefined) | 2.9 | 8550 | 88800 | 2950 | 30600 |  | 
21 | Cc1ccc(C2CC3CCC(C2C(=O)Oc2cccc(C)c2)N3C)cc1 (centres undefined) | 8.19 | 2140 |  | 261 | 639 |  | 
22 | Cc1ccc(C2CC3CCC(C2C(=O)OC2CCCC2)N3C)cc1 (centres undefined) | 17.8 | 2630 | 485 | 148 | 27 |  | 
23 | CN(C)C(=O)C1C(OC(=O)c2ccccc2)CC2CCC1N2C (centres undefined) | 127 | 7330 | 144000 | 58 | 1130 |  | 
24 | CN1C2CCC1C(C(=O)N1CCC1)C(c1ccc(Cl)cc1)C2 (centres undefined) | 6.57 | 990 | 814 | 151 | 124 |  | 
25 | CN1C2CCC1C(C(=O)OCCCc1ccccc1)C(OC(=O)c1ccccc1)C2 (centres undefined) | 147 | 4890 | 374 | 33 | 2.5 |  | 

Row | SMILES | IC50 [1] [nM] | IC50 [2] [nM] | IC50 [3] [nM] | Ratio [4] | Ratio [5] | Ki [6] [nM] | Ki [7] [nM]
26 | CN1C2CCC1C(C(=O)Oc1ccccc1)C(c1ccccc1)C2 (centres undefined) | 76.7 | 19300 | 106000 | 251 | 1380 |  | 
27 | CON(C)C(=O)C1C(c2ccc(I)cc2)CC2CCC1N2C (centres undefined) | 1.08 | 103 | 73.9 | 95 | 68 |  | 
28 | CON(C)C(=O)C1C(c2ccc(Cl)cc2)CC2CCC1N2C (centres undefined) | 0.85 | 549 | 724 | 646 | 852 |  | 
29 | Cc1ccc(C2CC3CCC(C2C(=O)OC2CC2)N3C)cc1 (centres undefined) | 1.68 | 644 |  | 383 | 634 |  | 
30 | CN1C2CCC1C(C(=O)Oc1ccc(Cl)cc1)C(c1ccc(Cl)cc1)C2 (centres undefined) | 55 | 4880 | 16900 | 89 | 308 |  | 
31 | Cc1ccc(OC(=O)C2C(c3ccc(Cl)cc3)CC3CCC2N3C)cc1 (centres undefined) | 27.4 | 1280 |  | 45 | 44 |  | 
32 | COC(=O)C1C(c2ccc(C)cc2)CC2CCC1N2C (centres undefined) | 1.71 | 60 |  |  |  | 8.42 | 7.02
33 | Cc1ccc(C2CC3CCC(C2C(=O)OC2CCC2)N3C)cc1 (centres undefined) | 3.74 | 4740 | 2020 | 1270 | 540 |  | 
34 | Cc1ccc(OC(=O)C2C(c3ccc(C)cc3)CC3CCC2N3C)cc1 (centres undefined) | 81.2 | 4100 | 16000 | 50 | 197 |  | 
35 | CN(C(=O)C1C(c2ccc(Cl)cc2)CC2CCC1N2C)c1ccccc1 (centres undefined) | 45.5 | 2200 | 23600 | 48 | 519 |  | 
36 | CCCOC(=O)C1C(OC(=O)c2ccccc2)CC2CCC1N2C (centres undefined) | 196 | 6120 | 4520 | 31 | 23 |  | 
37 | CONC(=O)C1C(c2ccc(Cl)cc2)CC2CCC1N2C (centres undefined) | 10.7 | 9910 | 43700 | 826 | 4080 |  | 
38 | CON(C)C(=O)C1C(c2ccc(C)cc2)CC2CCC1N2C (centres undefined) | 2.55 | 442 | 3400 | 173 | 1330 |  | 
39 | CN1C2CCC1C(C(=O)OC1CC1)C(c1ccc(Cl)cc1)C2 (centres undefined) | 0.96 | 235 |  | 245 | 175 |  | 
40 | COC(=O)[C@@H]1C2CC[C@H](C[C@@H]1c1ccccc1)N2C |  |  |  |  |  | 37.2 | 49.8
41 | CCOC(=O)C1C(OC(=O)c2ccccc2)CC2CCC1N2C (centres undefined) | 195 | 10000 | 5800 | 51 | 30 |  | 
42 | CCC(CC)OC(=O)C1C(c2ccc(C)cc2)CC2CCC1N2C (centres undefined) | 19.1 | 3440 |  | 180 | 236 |  | 
43 | COC(=O)C1C(c2ccc(Cl)c(C)c2)CC2CCC1N2C (centres undefined) | 0.81 | 36.2 | 10.5 | 45 | 13 |  | 
44 | CC(C)OC(=O)C1C(OC(=O)c2ccccc2)CC2CCC1N2C (centres undefined) |  | 30300 | 25200 |  |  |  | 
45 | CNC(=O)C1C(c2ccc(Cl)cc2)CC2CCC1N2C (centres undefined) | 12.4 | 1580 | 1310 | 128 | 106 |  | 
46 | COC(=O)C1C(c2ccc(Cl)c(Cl)c2)CC2CCC1N2C (centres undefined) | 0.79 | 18 | 3.13 |  | 4 |  | 
47 | Cc1cccc(OC(=O)C2C(c3ccc(Cl)cc3)CC3CCC2N3C)c1 (centres undefined) | 9.37 | 2740 |  | 293 | 230 |  | 
48 | CN1[C@H]2CC[C@@H]1[C@@H](C(=O)N1CCCC1)[C@@H](c1ccc(I)cc1)C2 | 0.37 | 991 | 1730 | 2680 | 4670 |  | 
49 | CN1C2CCC1C(C(=O)OCCc1ccccc1)C(OC(=O)c1ccccc1)C2 (centres undefined) | 181 | 19900 | 615 | 110 | 3.4 |  | 
50 | COC(=O)C1C(c2ccc(N)c(I)c2)CC2CCC1N2C (centres undefined) | 1.35 | 1330 | 120 | 984 | 89 |  | 
